Results reported in ChEMBL document CHEMBL4680104, “Structure-Based Optimization of Small-Molecule Inhibitors for the β-Catenin/B-Cell Lymphoma 9 Protein-Protein Interaction” (J Med Chem, 2018).
Active and inactive are the calls of the source. The calls are words filed in the database; no cut-off is given here.

How the values were obtained:
HCT-116 = assay: Cytotoxicity in human HCT-116 cells assessed as reduction in cell viability incubated for 72 hrs by MTS assay; format: functional, cell-based; settings: HCT-116, 72 h
Procedure, shortened: (§1)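 Cells seeded at 5 × 10^3 cells/well, kept overnight at 37 °C, then exposed to inhibitors at various concentrations for 72 h. Viability read with a freshly mixed PMS (0.92 mg/mL) : MTS (2 mg/mL) reagent at 1:19, incubated 3 h at 37 °C, A490 measured. […] Triplicate; mean ± SD.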

[1] = biological target: beta-catenin-B-cell lymphoma 9 protein complex (Homo sapiens) (UniProt P35222+O00512); assay: Inhibition of protein interaction between beta-catenin (unknown origin)/BCL9 in human HEK293 cells transfected with beta-catenin assessed as reduction in Wnt/beta-catenin transactivation incubated for 24 hrs by Wnt-responsive FOP-Flash luciferase reporter assay
[2] = biological target: T1, beta-catenin-B-cell lymphoma 9 protein complex (Homo sapiens, UniProt P35222); assay: Inhibition of protein interaction between beta-catenin (unknown origin)/BCL9 in HEK293 cells transfected with beta-catenin assessed as reduction in Wnt/beta-catenin transactivation incubated for 24 hrs by Wnt-responsive TOP-Flash luciferase reporter assay; format: cell-based
T1 sequence (P35222 whole entry): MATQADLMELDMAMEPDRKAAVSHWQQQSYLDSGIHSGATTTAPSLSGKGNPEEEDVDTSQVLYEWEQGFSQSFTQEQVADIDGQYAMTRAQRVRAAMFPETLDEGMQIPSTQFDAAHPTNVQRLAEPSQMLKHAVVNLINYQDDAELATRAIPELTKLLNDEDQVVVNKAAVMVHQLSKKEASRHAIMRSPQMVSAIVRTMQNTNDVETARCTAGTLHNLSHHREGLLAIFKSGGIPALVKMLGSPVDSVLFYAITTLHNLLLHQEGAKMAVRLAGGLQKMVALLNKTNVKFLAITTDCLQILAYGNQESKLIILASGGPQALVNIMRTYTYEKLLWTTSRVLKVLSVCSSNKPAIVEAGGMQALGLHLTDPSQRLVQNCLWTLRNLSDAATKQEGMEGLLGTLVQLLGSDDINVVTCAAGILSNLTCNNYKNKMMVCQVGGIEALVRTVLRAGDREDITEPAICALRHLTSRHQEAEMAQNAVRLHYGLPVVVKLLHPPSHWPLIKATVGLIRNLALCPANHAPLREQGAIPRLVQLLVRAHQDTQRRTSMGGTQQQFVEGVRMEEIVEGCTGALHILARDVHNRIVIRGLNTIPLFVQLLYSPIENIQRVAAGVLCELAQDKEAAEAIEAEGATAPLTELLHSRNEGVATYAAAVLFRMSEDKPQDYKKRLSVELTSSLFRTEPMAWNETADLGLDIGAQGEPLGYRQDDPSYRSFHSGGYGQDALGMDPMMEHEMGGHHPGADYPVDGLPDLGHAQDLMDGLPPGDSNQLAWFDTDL
T1 sequence (O00512 whole entry): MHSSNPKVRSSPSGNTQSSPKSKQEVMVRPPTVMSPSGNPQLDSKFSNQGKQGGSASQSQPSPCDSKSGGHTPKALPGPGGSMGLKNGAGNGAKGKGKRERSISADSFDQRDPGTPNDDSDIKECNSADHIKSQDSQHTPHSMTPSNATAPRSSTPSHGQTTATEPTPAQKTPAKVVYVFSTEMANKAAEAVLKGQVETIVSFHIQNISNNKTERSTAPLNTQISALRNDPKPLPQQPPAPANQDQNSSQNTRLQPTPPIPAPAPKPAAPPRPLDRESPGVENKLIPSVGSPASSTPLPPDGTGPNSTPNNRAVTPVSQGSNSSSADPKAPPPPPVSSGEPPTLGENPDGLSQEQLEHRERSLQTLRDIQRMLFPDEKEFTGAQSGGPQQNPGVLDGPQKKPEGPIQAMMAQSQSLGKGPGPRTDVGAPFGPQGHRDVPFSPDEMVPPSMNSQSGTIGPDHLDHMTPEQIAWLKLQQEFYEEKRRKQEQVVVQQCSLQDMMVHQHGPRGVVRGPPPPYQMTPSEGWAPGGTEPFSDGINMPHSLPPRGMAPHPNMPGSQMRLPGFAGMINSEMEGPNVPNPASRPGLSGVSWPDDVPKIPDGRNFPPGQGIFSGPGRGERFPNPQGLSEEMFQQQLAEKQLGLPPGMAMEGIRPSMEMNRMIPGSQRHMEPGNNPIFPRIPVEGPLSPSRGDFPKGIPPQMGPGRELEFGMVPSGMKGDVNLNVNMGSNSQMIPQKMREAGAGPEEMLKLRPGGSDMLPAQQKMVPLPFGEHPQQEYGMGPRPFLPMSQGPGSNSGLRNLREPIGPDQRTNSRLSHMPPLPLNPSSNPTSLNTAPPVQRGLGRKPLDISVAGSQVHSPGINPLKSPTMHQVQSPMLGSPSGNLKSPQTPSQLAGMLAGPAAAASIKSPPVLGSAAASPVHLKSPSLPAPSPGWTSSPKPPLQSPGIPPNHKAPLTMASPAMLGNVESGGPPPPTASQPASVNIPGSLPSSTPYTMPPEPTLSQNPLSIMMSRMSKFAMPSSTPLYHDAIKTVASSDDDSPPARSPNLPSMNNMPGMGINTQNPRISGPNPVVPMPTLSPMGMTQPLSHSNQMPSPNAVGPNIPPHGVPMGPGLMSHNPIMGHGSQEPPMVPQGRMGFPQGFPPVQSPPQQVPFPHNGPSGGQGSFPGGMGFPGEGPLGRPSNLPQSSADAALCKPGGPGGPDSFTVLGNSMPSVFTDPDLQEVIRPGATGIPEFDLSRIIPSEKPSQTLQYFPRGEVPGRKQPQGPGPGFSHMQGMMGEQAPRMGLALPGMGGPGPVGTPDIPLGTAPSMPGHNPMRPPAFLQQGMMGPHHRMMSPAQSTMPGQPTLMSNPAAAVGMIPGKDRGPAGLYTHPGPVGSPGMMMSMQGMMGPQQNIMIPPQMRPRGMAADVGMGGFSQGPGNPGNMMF
Procedure, shortened: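 HEK293 cells were cotransfected using FuGENE6 with 45 ng TOPFlash or FOPFlash reporter, 135 ng pcDNA3.1-β-catenin and 20 ng pCMV-RL normalization reporter. After 24 h in DMEM with 10% FBS at 37 °C, inhibitors or DMSO were added for 24 h. Reporter activity was read with a dual luciferase system, normalized, and compared with DMSO-treated cells. Triplicate.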

A549 = assay: Cytotoxicity in human A549 cells assessed as reduction in cell viability incubated for 72 hrs by MTS assay; format: functional, cell-based; settings: A549, 72 h; procedure, shortened: as §1

| Compound | inhibition [1] | IC50 [2] [µM] | IC50 (HCT-116) [µM] | IC50 (A549) [µM] |
| --- | --- | --- | --- | --- |
| Cl.Cl.O=C(Nc1ccc(O[C@H]2CCNC2)c(-c2ccc(F)cc2)c1)c1ccc(O[C@H]2CCNC2)c(-c2ccc3cc(F)ccc3c2)c1 | Active | 10 | 5.6 | 3.7 |
| Cl.Cl.O=C(Nc1ccc(O[C@H]2CCNC2)c(-c2ccc(F)cc2)c1)c1ccc(O[C@H]2CCNC2)c(-c2ccc(F)c(F)c2)c1 | Active | 4.5 |  |  |
| Cl.Cl.O=C(Nc1ccc(O[C@@H]2CCNC2)c(-c2cccc(-c3nn[nH]n3)c2)c1)c1ccc(O[C@H]2CCNC2)c(-c2ccc(F)c(F)c2)c1 | inactive | 25 | 55 | > 400 |
| Cc1cc(F)ccc1-c1cc(NC(=O)c2ccc(O[C@H]3CCNC3)c(-c3ccc(F)c(F)c3)c2)ccc1O[C@H]1CCNC1.Cl.Cl | Active |  | 5.6 | 10 |

Second part, led by results:

| inhibition [1] | IC50 [2] [µM] | Compound | IC50 (HCT-116) [µM] | IC50 (A549) [µM] |
| --- | --- | --- | --- | --- |
| Active | 6.2 | Cl.Cl.O=C(Nc1ccc(O[C@H]2CCNC2)c(-c2ccc(F)cc2)c1)c1ccc(O[C@H]2CCNC2)c(-c2ccc3ccsc3c2)c1 | 7.5 | 9.4 |
| Active | 10 | Cl.Cl.O=C(Nc1ccc(O[C@H]2CCNC2)c(-c2ccc(F)cc2)c1)c1ccc(O[C@H]2CCNC2)c(C2CCC(C(F)(F)F)CC2)c1 (stereo not given in full) | 5.6 | 4.8 |
| Active | 22 | Cl.Cl.O=C(Nc1ccc(O[C@H]2CCNC2)c(-c2ccc(F)cc2)c1)c1cnc(O[C@H]2CCNC2)c(-c2ccc(F)c(F)c2)c1 | 8.7 | 26 |
